Source: ChEMBL document CHEMBL4145692, “Discovery of a Locally and Orally Active CXCL12 Neutraligand (LIT-927) with Anti-inflammatory Effect in a Murine Model of Allergic Airway Hypereosinophilia” (J Med Chem, 2018)
In brackets after ≈: the same amount, converted by molar mass. Blank lines part the entries; values can stand above or below the molecule they belong to. Activity calls are given as the source filed them. The rule behind the calls is not given here.

What was measured:
[1] = Kinetic solubility in pH 7.4 HEPES-BSA buffer at 5 uM incubated for 24 hrs at 20 degC by HPLC method; assay type: physicochemical; conditions: read-out: Kinetic_solubility
Summary of the method: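 Compound added from 10 mM DMSO stock to 5 μM in pH 7.4 HEPES-BSA buffer (1 g/L BSA), shaken 24 h at 20 °C. After centrifugation, supernatant concentration measured by HPLC against 5 and 10 μM standards.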

[2] = target: T1, Stromal cell-derived factor 1 (Homo sapiens, UniProt P48061); assay: Binding affinity to Texas Red-labelled CXCL12 (unknown origin) assessed as inhibition of CXCL12-Texas Red binding to EGFP-labeled human CXCR4 expressed in HEK293 cell membranes at 1 uM pre-incubated for 1 hr by FRET-based binding assay
Summary of the method: (§1)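 HEK-293 cells stably expressing human EGFP-CXCR4, 10⁶ cells/ml in HEPES buffer pH 7.4 with 0.1% BSA, 21 °C. CXCL12-Texas Red (100 nM) was preincubated 1 h at room temperature with compound or DMSO, then added at t=150 s. FRET read as loss of EGFP emission at 510 nm (excitation 470 nm) up to equilibrium. Ki from dose-response curves.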

[3] = target: T1, Stromal cell-derived factor 1; assay: Binding affinity to CXCL12 (unknown origin) assessed as changes in tryptophan fluorescence intensity
Summary of the method: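 Intrinsic Trp fluorescence of CXCL12 (2 μM in Hepes buffer), excitation 285 nm, emission 340 nm, titrated with increasing compound. Kd obtained by fitting a 1:1 binding quadratic model with chemokine fixed at 2 μM. Mean ± SD of three independent experiments.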

[4] = test system: Mus musculus; assay: Inhibition of lymphocytes infiltration in Balb/c mouse model of 8 day model of allergic eosinophilic airway inflammation at 300 nmol/kg dosed intranasally 2 hrs before ovalbumin challenge by hemocytometry; assay type: functional, organism-based
Summary of the method: (§2)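 OVA/alum-sensitized Balb/c mice challenged intranasally with OVA on days 5–7. Compounds at 300 nmol/kg in 10% PBS/Cdx given intranasally 2 h before each challenge. BAL 24 h after the last challenge; eosinophils, neutrophils and lymphocytes counted by hemocytometer and differential cytospin; n=6/group.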

[5] = target: T1, Stromal cell-derived factor 1; assay: Binding affinity to Texas Red-labelled CXCL12 (unknown origin) assessed as inhibition of CXCL12-Texas Red binding to EGFP-labeled human CXCR4 expressed in HEK293 cell membranes at 300 uM pre-incubated for 1 hr by FRET-based binding assay; summary of the method: as §1
[6] = target: T1, Stromal cell-derived factor 1; assay: Binding affinity to Texas Red-labelled CXCL12 (unknown origin) assessed as inhibition of CXCL12-Texas Red binding to EGFP-labeled human CXCR4 expressed in HEK293 cell membranes at 3 uM pre-incubated for 1 hr by FRET-based binding assay; summary of the method: as §1
[7] = test system: Mus musculus; assay: Anti-inflammatory activity in Balb/c mouse model of hypereosinophilia assessed as inhibition of eosinophil infiltration at 2.5 umol/kg, ip dosed 2 hrs before allergen challenge; assay type: functional
Summary of the method: (§3)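 Balb/c mice sensitized with OVA/alum i.p. and challenged intranasally with OVA on 3 consecutive days. Compounds given i.p. 2 h before each challenge: neutraligands 350 μmol/kg in PBS/CMC 1%, AMD3100 12.6 μmol/kg, dexamethasone 2.5 μmol/kg. BAL 24 h after the last challenge; absolute eosinophil counts; mean ± SEM, n=6/group.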

[8] = test system: Mus musculus; assay: Toxicity in Balb/c mouse model of hypereosinophilia assessed as reduction in body weight at 2.5 umol/kg, ip dosed daily 2 hrs before allergen challenge for 3 days and measured 24 hrs after last dose; assay type: organism-based; design: scale not given: the % may be the effect or the level left; conditions: in vivo
Summary of the method: (§4)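 Same OVA model with i.p. dosing 2 h before each of the three challenges: neutraligands 350 μmol/kg in PBS/CMC 1%, AMD3100 12.6 μmol/kg, dexamethasone 2.5 μmol/kg. Body and spleen weight loss recorded 24 h after three daily administrations; n=6/group.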

[9] = test system: Mus musculus; assay: Toxicity in Balb/c mouse model of hypereosinophilia assessed as reduction in spleen weight at 2.5 umol/kg, ip dosed daily 2 hrs before allergen challenge for 3 days and measured 24 hrs after last dose; assay type: organism-based; design: scale not given: the % may be the effect or the level left; conditions: in vivo; summary of the method: as §4
[10] = target: T1, Stromal cell-derived factor 1; assay: Binding affinity to Texas Red-labelled CXCL12 (unknown origin) assessed as inhibition of CXCL12-Texas Red binding to EGFP-labeled human CXCR4 expressed in HEK293 cell membranes at 0.3 uM pre-incubated for 1 hr by FRET-based binding assay; summary of the method: as §1
[11] = test system: Mus musculus; assay: Toxicity in Balb/c mouse model of hypereosinophilia assessed as reduction in body weight at 12.6 umol/kg, ip dosed daily 2 hrs before allergen challenge for 3 days and measured 24 hrs after last dose; assay type: organism-based; design: scale not given: the % may be the effect or the level left; conditions: in vivo; summary of the method: as §4
[12] = test system: Mus musculus; assay: Toxicity in Balb/c mouse model of hypereosinophilia assessed as reduction in spleen weight at 12.6 umol/kg, ip dosed daily 2 hrs before allergen challenge for 3 days and measured 24 hrs after last dose; assay type: organism-based; design: scale not given: the % may be the effect or the level left; conditions: in vivo; summary of the method: as §4
[13] = species on record: Mus musculus; assay: animal or person; conditions: Balb/c, ip, read-out: INH
[14] = Chemical stability in pH 7.4 PBS buffer assessed as parent compound remaining at 10 uM incubated for 24 hrs by RP-HPLC method; assay type: physicochemical; conditions: read-out: Stability
Summary of the method: (§5)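 Compound diluted from DMSO stock to 10 μM final (1% DMSO) in PBS pH 7.4, or in PBS with 10% w/w (2-hydroxypropyl)-β-cyclodextrin. Sampled at t0, 2, 4, 6 and 24 h and injected directly onto RP-HPLC. Percent remaining relative to t0 from peak area.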

[15] = Chemical stability in pH 7.4 PBS/Cdx buffer assessed as parent compound remaining at 10 uM incubated for 24 hrs by RP-HPLC method; assay type: physicochemical; conditions: read-out: Stability; summary of the method: as §5
[16] = Solubility in PBS buffer; assay type: physicochemical
Summary of the method: (§6)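 Powder dissolved to saturation in pH 7.4 PBS (100 mM sodium phosphate, 150 mM NaCl), or in PBS with 10% Cdx, and shaken 24 h. After centrifugation, supernatant quantified by HPLC against a per-compound calibration line prepared from the DMSO stock.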

[17] = test system: Mus musculus; assay: Toxicity in Balb/c mouse model of hypereosinophilia assessed as induction of kidney lesions at 350 umol/kg, ip dosed daily 2 hrs before allergen challenge for […] and measured 24 hrs after last dose by Gomori's trichrome staining based histological analysis; assay type: organism-based; conditions: in vivo
[18] = Thermodynamic solubility in pH 7.4 PBS/Cdx buffer incubated for 24 hrs at 22 degC by HPLC method; assay type: physicochemical; conditions: read-out: Therm_solubility; summary of the method: as §6
[19] = test system: Mus musculus; assay: Inhibition of eosinophil infiltration in Balb/c mouse model of 8 day model of allergic eosinophilic airway inflammation dosed intranasally 2 hrs before ovalbumin challenge by hemocytometry; assay type: functional, organism-based
Summary of the method: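 Same intranasal OVA model with dose-response treatment in PBS/Cdx 10% given 2 h before each challenge. Percent inhibition of BAL eosinophil recruitment; mean ± SEM, n=6/group.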

[20] = test system: Mus musculus; assay: Toxicity in Balb/c mouse model of hypereosinophilia assessed as induction of liver lesions at 350 umol/kg, ip dosed daily 2 hrs before allergen challenge for […] and measured 24 hrs after last dose by Gomori's trichrome staining based histological analysis; assay type: organism-based; conditions: in vivo
[21] = target: T1, Stromal cell-derived factor 1; assay: Binding affinity to Texas Red-labelled CXCL12 (unknown origin) assessed as inhibition of CXCL12-Texas Red binding to EGFP-labeled human CXCR4 expressed in HEK293 cell membranes pre-incubated for 1 hr by FRET-based binding assay; conditions: hek293; summary of the method: as §1
[22] = test system: Mus musculus; assay: Toxicity in Balb/c mouse model of hypereosinophilia assessed as reduction in body weight at 350 umol/kg, ip dosed daily 2 hrs before allergen challenge for 3 days and measured 24 hrs after last dose; assay type: organism-based; design: scale not given: the % may be the effect or the level left; conditions: in vivo; summary of the method: as §4
[23] = test system: Mus musculus; assay: Inhibition of eosinophil infiltration in Balb/c mouse model of 8 day model of allergic eosinophilic airway inflammation at 300 nmol/kg dosed intranasally 2 hrs before ovalbumin challenge by hemocytometry; assay type: functional; conditions: inhaled or nasal; summary of the method: as §2
[24] = test system: Mus musculus; assay: Toxicity in Balb/c mouse model of hypereosinophilia assessed as induction of bristly hair at 350 umol/kg, ip dosed daily 2 hrs before allergen challenge for 10 days and measured 24 hrs after last dose; assay type: organism-based; conditions: in vivo
Summary of the method: (§7)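 Mice given 10 daily administrations at 350 μmol/kg. Monitored for weight loss and for signs of toxicity, including prostration and bristly hair.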

[25] = test system: Mus musculus; assay: Toxicity in Balb/c mouse model of hypereosinophilia assessed as reduction in spleen weight at 350 umol/kg, ip dosed daily 2 hrs before allergen challenge for 3 days and measured 24 hrs after last dose; assay type: organism-based; design: scale not given: the % may be the effect or the level left; conditions: in vivo; summary of the method: as §4
[26] = test system: Mus musculus; assay: Toxicity in Balb/c mouse model of hypereosinophilia assessed as induction of heart lesions at 350 umol/kg, ip dosed daily 2 hrs before allergen challenge for […] and measured 24 hrs after last dose by Gomori's trichrome staining based histological analysis; assay type: organism-based; conditions: in vivo
[27] = test system: Mus musculus; assay: Anti-inflammatory activity in Balb/c mouse model of hypereosinophilia assessed as inhibition of eosinophil infiltration at 350 umol/kg, ip dosed 2 hrs before allergen challenge; assay type: functional; summary of the method: as §3
[28] = test system: Mus musculus; assay: Toxicity in Balb/c mouse model of hypereosinophilia assessed as prostration at 350 umol/kg, ip dosed daily 2 hrs before allergen challenge for 10 days and measured 24 hrs after last dose; assay type: organism-based; conditions: in vivo; summary of the method: as §7
[29] = test system: Mus musculus; assay: Toxicity in Balb/c mouse model of hypereosinophilia assessed as reduction in body weight at 350 umol/kg, ip dosed daily 2 hrs before allergen challenge for 10 days and measured 24 hrs after last dose; assay type: organism-based; conditions: in vivo; summary of the method: as §7
[30] = test system: Mus musculus; assay: Toxicity in Balb/c mouse model of hypereosinophilia assessed as toxic signs at 350 umol/kg, ip dosed daily 2 hrs before allergen challenge for 10 days and measured 24 hrs after last dose; assay type: organism-based; conditions: in vivo; summary of the method: as §7
[31] = test system: Mus musculus; assay: Toxicity in Balb/c mouse model of hypereosinophilia assessed as induction of spleen lesions at 350 umol/kg, ip dosed daily 2 hrs before allergen challenge for […] and measured 24 hrs after last dose by Gomori's trichrome staining based histological analysis; assay type: organism-based; conditions: in vivo
[32] = test system: Mus musculus; assay: Inhibition of macrophages infiltration in Balb/c mouse model of 8 day model of allergic eosinophilic airway inflammation at 300 nmol/kg dosed intranasally 2 hrs before ovalbumin challenge by hemocytometry; assay type: functional, organism-based
[33] = Thermodynamic solubility in pH 7.4 PBS buffer incubated for 24 hrs at 22 degC by HPLC method; assay type: physicochemical; conditions: read-out: Therm_solubility; summary of the method: as §6

T1 sequence (P48061 whole entry): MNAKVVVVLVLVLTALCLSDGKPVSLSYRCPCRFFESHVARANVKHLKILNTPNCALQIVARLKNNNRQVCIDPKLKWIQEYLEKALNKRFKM

SMILES: O=c1nc(-c2ccc(Cl)cc2)cc(-c2ccc(O)cc2)[nH]1
Activity [3]: inactive
inhibition [4]: inactive
inhibition [5]: < 5%

SMILES: C[C@@H]1C[C@H]2[C@@H]3CCC4=CC(=O)C=C[C@]4(C)[C@@]3(F)[C@@H](O)C[C@]2(C)[C@@]1(O)C(=O)CO [DEXAMETHASONE]
inhibition in vivo at 2.5 µmol/kg [7]: 59%
Activity [8]: 10.1%
Activity [9]: 43%

SMILES: COc1cc(-c2cc(-c3ccc(Cl)cc3)nc(-c3ccccc3)n2)ccc1O
solubility kinetic at 24 h, 5 µM [1]: 0.53 µM (≈ 0.206 µg/mL)
inhibition [10]: 20%

SMILES: c1cc(CN2CCCNCCNCCCNCC2)ccc1CN1CCCNCCNCCCNCC1 [PLERIXAFOR]
Activity [11]: 7.8%
Activity [12]: 9.8%
inhibition in vivo at 12.6 µmol/kg [13]: 33%

Second part, led by results:

solubility kinetic at 24 h, 5 µM [1]: 1.17 µM (≈ 0.284 µg/mL)
inhibition [2]: 18%
SMILES: O=C(/C=C/c1ccccc1)c1ccc(Cl)cc1

inhibition [6]: 25%
solubility kinetic at 24 h, 5 µM [1]: 2.31 µM (≈ 0.662 µg/mL)
SMILES: O=C(/C=C/c1ccc2c(c1)OCO2)c1ccc(Cl)cc1

remaining at 24 h, 10 µM [14]: 100%
remaining at 24 h, 10 µM [15]: 100%
solubility [16]: 9 µM (≈ 2.6 µg/mL)
solubility thermodynamic at 24 h [18]: > 300 µM
IC50 [19]: > 500 nmol/kg
Ki [21]: 53 nM
solubility kinetic at 24 h, 5 µM [1]: > 5 µM
solubility thermodynamic at 24 h [33]: 9 µM (≈ 2.6 µg/mL)
SMILES: COc1cc(/C=C/C(=O)c2ccc(Cl)cc2)ccc1O
Activity [11]: Non-Toxic
Activity [12]: Non-Toxic
Activity [17]: Non-Toxic
Activity [20]: Non-Toxic
Activity [22]: 0%
inhibition in vivo at 0.3 µmol/kg [23]: 47%
Activity [24]: Non-Toxic
inhibition [4]: inactive
Activity [25]: 0%
Activity [26]: Non-Toxic
inhibition in vivo at 350 µmol/kg [27]: 54%
Activity [28]: Non-Toxic
Activity [29]: Non-Toxic
Activity [30]: Non-Toxic
Activity [31]: Non-Toxic
inhibition [32]: inactive
